Calls of active or inactive are those of the source. The calls are words filed in the database; no cut-off is given here.

Series [1] addresses Tyrosine-protein phosphatase non-receptor type 2 (Homo sapiens, UniProt P17706). The series is described as follows: Inhibition of TC-PTP (unknown origin) expressed in Escherichia coli BL21(DE3) using DIFMUP as substrate preincubated for 20 mins followed by substrate addition measured after 20 mins by phosphatase assay. The method in brief:
(§1)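 Phosphatases purified from E. coli and run as for SHP2 E76A: 20 min room-temperature preincubation with compound in 0.1 M sodium acetate pH 5.0, then DIFMUP at each enzyme's Km, 20 min, fluorescence 358/455 nm. Eight 3-fold dilutions in duplicate; IC50 from at least three independent experiments.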

The species entered for series [2] is Homo sapiens. The series is described as follows: Selectivity ratio of IC50 for SHP1 (unknown origin) expressed in Escherichia coli BL21(DE3) to IC50 for SHP2 E76A mutant (unknown origin) expressed in Escherichia coli BL21(DE3). The method in brief:
(§2)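 Ratio of IC50 values from one DIFMUP fluorescence assay (Ex/Em 358/455), room temperature, 0.1 M sodium acetate pH 5.0. His-tagged SHP2 E76A (1.5 nM) or counter-phosphatase purified from E. coli, preincubated 20 min with compound (eight 3-fold dilutions), then DIFMUP added for 20 min. DIFMUP was at Km for each counter-phosphatase. Duplicates; IC50 from at least three independent experiments.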

Series [3] deals with Low molecular weight phosphotyrosine protein phosphatase (Homo sapiens, UniProt P24666). The series is described as follows: Inhibition of LMW-PTP (unknown origin) expressed in Escherichia coli BL21(DE3) using DIFMUP as substrate preincubated for 20 mins followed by substrate addition measured after 20 mins by phosphatase assay. The method in brief: as §1
The species entered for series [4] is Homo sapiens. The series is described as follows: Selectivity ratio of IC50 for MKP3 (unknown origin) expressed in Escherichia coli BL21(DE3) to IC50 for SHP2 E76A mutant (unknown origin) expressed in Escherichia coli BL21(DE3). The essentials: as §2
Series [5] deals with T1, Tyrosine-protein phosphatase non-receptor type 11 (Homo sapiens) (UniProt Q06124).
T1 sequence (whole entry): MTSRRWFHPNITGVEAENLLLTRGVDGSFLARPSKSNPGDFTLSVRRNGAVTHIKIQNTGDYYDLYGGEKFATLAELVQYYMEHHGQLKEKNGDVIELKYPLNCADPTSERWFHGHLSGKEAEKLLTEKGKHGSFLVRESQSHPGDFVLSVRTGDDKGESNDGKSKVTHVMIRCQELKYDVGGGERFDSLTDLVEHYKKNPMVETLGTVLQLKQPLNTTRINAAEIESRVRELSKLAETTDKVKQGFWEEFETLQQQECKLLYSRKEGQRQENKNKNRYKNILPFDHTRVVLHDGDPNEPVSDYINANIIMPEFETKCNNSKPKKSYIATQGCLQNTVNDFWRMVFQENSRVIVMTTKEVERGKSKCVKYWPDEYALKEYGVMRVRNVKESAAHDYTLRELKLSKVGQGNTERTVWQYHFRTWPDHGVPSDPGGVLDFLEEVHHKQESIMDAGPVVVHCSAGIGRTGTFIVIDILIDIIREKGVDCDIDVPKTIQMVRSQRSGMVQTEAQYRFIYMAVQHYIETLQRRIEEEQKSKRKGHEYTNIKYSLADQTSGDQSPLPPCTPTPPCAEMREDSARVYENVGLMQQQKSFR
The series is described as follows: Allosteric inhibition of SHP2 in human NCI-H661 cells assessed as downregulation of phosphorylated ERK1/2 levels at 2.5 to 20 uM after 2 hrs by Western blot analysis. Format: cell-based. The essentials: (§3)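 NCI-H661 cells in 6-well plates exposed to inhibitor 2 h at 37 °C. RIPA lysates separated by SDS-PAGE, transferred to PVDF, milk-blocked, probed overnight at 4 °C for pERK1/2, ERK1/2, pAKT and AKT. Repeated at least three times.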

In series [6] the target is T1, Tyrosine-protein phosphatase non-receptor type 11 (Homo sapiens). In words: Allosteric inhibition of SHP2 in human NCI-H661 cells assessed as downregulation of phosphorylated AKT levels at 2.5 to 20 uM after 2 hrs by Western blot analysis. Format: cell-based. The method in brief: as §3
Series [7] has the same target. The series is described as follows: Allosteric inhibition of SHP2 in human NCI-H661 cells assessed as downregulation of ERK1/2 activation at 10 uM after 60 mins by Western blot analysis. Format: cell-based. The method in brief: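 NCI-H661 cells given 10 µM inhibitor over a time course. Lysates immunoblotted for p-ERK1/2, ERK1/2, p-AKT and AKT. Repeated at least three times.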

Series [8] shares this target. The series is described as follows: Allosteric inhibition of SHP2 in human SF268 cells stably expressing Yap-Luc reporter assessed as reduction in YAP transcriptional activity after 12 hrs by Yap-luciferase reporter gene assay. Format: cell-based.
The target is the same in series [9]. In words: Allosteric inhibition of SHP2 in human SF268 cells assessed as downregulation of YAP-mediated CTGF gene expression ay 10 to 20 uM after 2 hrs by qRT-PCR analysis. Format: cell-based. The method in brief:
(§4)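 SF268 cells exposed to DMSO, 10 μM or 20 μM inhibitor for 2 h. RNA extracted, reverse-transcribed, and CTGF, CYR61, ANKRD1 and YAP mRNA quantified by qPCR; mean±s.d., n=3.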

Series [10] shares this target. In words: Inhibition of SHP2 in human SF268 cells assessed as downregulation of YAP-mediated ANKRD1 gene expression ay 10 to 20 uM after 2 hrs by qRT-PCR analysis. Format: cell-based. The essentials:
as §4

Series [11] has the same target. The series is described as follows: Allosteric inhibition of SHP2 in human SF268 cells assessed as upregulation of YAP phosphorylation up to 20 uM after 2 hrs by Western blot analysis. Format: cell-based. The method in brief:
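SF268 cells given DMSO or inhibitor for 2 h. YAP immunoprecipitated and immunoblotted with pY-100 phosphotyrosine antibody, which detects the single YXXP tyrosine Y357.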

For series [12] the target is unchanged. In words: Allosteric inhibition of SHP2 in human A549 cells harboring KRAS mutant assessed downregulation on ERK1/2 phosphorylation at 5 and 10 uM after 2 hrs by Western blot analysis. Format: cell-based.
Series [13] deals with MDA-MB-468. The series is described as follows: Antiproliferative activity against human MDA-MB-468 cells at 3 to 6 uM after 2 days by CellTiter-Glo assay. Format: functional, cell-based. The essentials:
(§5)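 3000 cells/well in 96-well plates, grown overnight, then inhibitor at indicated concentrations for 2 days (48 h). Viability by CellTiter-Glo; mean±s.d., n=3.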

Series [14] deals with KG-1a. The series is described as follows: Antiproliferative activity against human KG1a cells at 3 to 6 uM after 2 days by CellTiter-Glo assay. Format: functional, cell-based. The method in brief:
as §5

Series [15] relates to NCI-H1975. The series is described as follows: Antiproliferative activity against human NCI-H1975 cells at 3 to 6 uM after 2 days by CellTiter-Glo assay. Format: functional, cell-based. The essentials:
as §5

Series [16] deals with MV4-11. In words: Antiproliferative activity against human MV4-11 cells at 3 to 6 uM after 2 days by CellTiter-Glo assay. Format: functional, cell-based. The essentials:
as §5

The nature of series [17]: Oral bioavailability in nu/nu mouse at 10 mg/kg measured up to 24 hrs postdose by LC/MS/MS analysis. The note with it: in vivo. Format: ADME, organism-based. The method in brief: (§6)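 Female nu/nu nude mice dosed IV via tail vein at 5 mg/kg or orally at 10 mg/kg. Blood sampled at 0.083, 0.25, 0.5, 1, 2, 4, 8 and 24 h post-dose (orbital sinus, terminal cardiac puncture; EDTA-2K). Plasma separated at 4 °C, precipitated with acetonitrile containing internal standard, quantified by LC/MS/MS.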

The nature of series [18]: AUC in nu/nu nude mouse at 10 mg/kg, po measured up to 24 hrs postdose by LC/MS/MS analysis. Set-up: dose 10 mg/kg, time < 24 hr, route oral. The note with it: in vivo. Format: ADME, organism-based. The method in brief:
as §6

Chain of Low molecular weight phosphotyrosine protein phosphatase (P24666 whole entry): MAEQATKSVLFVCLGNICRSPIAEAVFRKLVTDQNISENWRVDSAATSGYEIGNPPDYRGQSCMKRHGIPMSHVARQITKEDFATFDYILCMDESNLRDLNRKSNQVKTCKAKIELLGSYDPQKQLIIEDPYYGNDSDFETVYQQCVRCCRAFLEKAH
Chain of Tyrosine-protein phosphatase non-receptor type 2 (P17706 whole entry): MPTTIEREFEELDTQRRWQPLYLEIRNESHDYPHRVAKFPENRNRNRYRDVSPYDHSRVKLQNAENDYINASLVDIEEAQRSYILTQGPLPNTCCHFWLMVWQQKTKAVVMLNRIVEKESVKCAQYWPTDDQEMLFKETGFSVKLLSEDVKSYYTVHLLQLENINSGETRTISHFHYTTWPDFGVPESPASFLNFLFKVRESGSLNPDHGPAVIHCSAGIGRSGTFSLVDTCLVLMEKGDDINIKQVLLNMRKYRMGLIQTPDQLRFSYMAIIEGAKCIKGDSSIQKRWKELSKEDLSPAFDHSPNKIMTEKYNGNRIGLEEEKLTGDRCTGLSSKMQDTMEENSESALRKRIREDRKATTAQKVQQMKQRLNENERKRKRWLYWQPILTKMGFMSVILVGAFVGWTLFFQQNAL

As for `CC1(N)CCN(c2nc(-c3ccc4cc(Br)ccc4c3)cs2)CC1`, the half-maximal inhibitory concentration (IC50) in series [1] and in series [3] was more than 100 µM each time. In addition, the figures for the Ratio IC50 in [2] and in series [4] were 48 and more than 30, respectively. The inhibition entry in [5], in series [6], in [7], in series [9], in [10] and in [11] was “Active” each time. Besides, the inhibition result in series [8] was “Dose-dependent effect”. Further, the inhibition entry in series [12] was “inactive”. Further, the result in [13], in series [14], in series [15] and in [16] was Active. The compound also came in with a bioavailability in series [17] of 67%. For the same compound, the AUC at 24 h in series [18] came out at 9.86 µM·h.

These data come from ChEMBL document CHEMBL4028906, “Allosteric Inhibitors of SHP2 with Therapeutic Potential for Cancer Treatment” (J Med Chem, 2017).
